Source: ChEMBL document CHEMBL1128218, “New alpha-thiol dipeptide dual inhibitors of angiotensin-I converting enzyme and neutral endopeptidase EC 3.4.24.11” (J Med Chem, 1995)

Biological target: T1, Angiotensin-converting enzyme (Rattus norvegicus) (UniProt P47820)
T1 sequence (whole entry): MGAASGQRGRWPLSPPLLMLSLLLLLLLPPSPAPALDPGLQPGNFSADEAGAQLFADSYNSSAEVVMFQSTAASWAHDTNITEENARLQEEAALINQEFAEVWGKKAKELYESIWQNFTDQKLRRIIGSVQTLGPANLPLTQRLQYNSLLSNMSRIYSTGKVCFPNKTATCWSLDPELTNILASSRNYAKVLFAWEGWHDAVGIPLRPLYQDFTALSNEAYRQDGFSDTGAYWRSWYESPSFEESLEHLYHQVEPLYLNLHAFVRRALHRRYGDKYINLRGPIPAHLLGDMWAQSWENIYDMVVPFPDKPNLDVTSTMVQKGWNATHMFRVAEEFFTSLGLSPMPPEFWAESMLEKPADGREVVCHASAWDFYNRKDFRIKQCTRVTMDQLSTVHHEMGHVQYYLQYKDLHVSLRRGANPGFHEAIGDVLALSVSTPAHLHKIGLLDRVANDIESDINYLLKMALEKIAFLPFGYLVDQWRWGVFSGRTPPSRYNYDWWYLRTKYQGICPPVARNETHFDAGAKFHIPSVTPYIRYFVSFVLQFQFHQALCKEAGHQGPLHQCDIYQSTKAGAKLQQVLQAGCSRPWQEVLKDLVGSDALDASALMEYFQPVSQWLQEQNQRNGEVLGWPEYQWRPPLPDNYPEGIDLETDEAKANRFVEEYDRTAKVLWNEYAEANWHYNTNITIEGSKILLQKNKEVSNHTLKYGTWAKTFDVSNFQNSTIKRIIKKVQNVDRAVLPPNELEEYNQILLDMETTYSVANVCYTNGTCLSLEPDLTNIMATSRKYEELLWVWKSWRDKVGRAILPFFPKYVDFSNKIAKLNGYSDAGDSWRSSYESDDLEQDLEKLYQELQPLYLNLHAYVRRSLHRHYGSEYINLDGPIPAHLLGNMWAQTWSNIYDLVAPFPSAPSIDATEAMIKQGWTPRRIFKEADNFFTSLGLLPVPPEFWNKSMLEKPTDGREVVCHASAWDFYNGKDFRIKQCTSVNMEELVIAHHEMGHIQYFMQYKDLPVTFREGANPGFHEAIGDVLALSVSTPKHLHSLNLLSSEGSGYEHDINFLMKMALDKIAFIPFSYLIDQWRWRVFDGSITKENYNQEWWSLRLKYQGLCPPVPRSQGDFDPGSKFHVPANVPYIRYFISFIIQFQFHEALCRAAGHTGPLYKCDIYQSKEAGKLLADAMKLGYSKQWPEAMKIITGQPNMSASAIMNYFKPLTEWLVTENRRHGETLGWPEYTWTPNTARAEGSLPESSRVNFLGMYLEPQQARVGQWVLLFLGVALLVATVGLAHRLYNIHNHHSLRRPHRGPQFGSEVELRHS
Assay: Evaluation of plasma inhibition of Angiotensin I converting enzyme activity in conscious rat 6 hour after oral administration at a dose of 10 mg/kg
Assay type: functional, organism-based
Parameters: dose 10 mg/kg
Summary of the method: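 Male conscious normotensive Sprague-Dawley rats (275-390 g) fitted the day before with femoral arterial and venous catheters under methohexital anesthesia. Three angiotensin-I challenges (300 ng/kg iv) given as baseline. Compound given iv, ia or po (12.3 mg/kg po dose in 3% cornstarch at 1 mg/mL), then AI challenges repeated at set times. Pressor response compared with the mean baseline response and expressed as % inhibition.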

SMILES | inhibition [%]
CC(C)[C@H](S)C(=O)NC1(C(=O)N[C@@H](Cc2c[nH]c3ccccc23)C(=O)O)CCCC1 | 26
CC(C)[C@H](S)C(=O)NC1(C(=O)N[C@@H](Cc2ccc(O)cc2)C(=O)O)CCCC1 | 15
